# According to ChEMBL document CHEMBL1146219, “Synthesis and evaluation of novel radioiodinated benzamides for malignant melanoma” (J Med Chem, 2007):
# Assays:
# [1] = target: Sigma non-opioid intracellular receptor 1 (Cavia porcellus, UniProt Q60492); assay: Displacement of [3H](+)-pentazocine from sigma 1 receptor in guinea pig brain membrane; format: cell membranes
# Summary of the method: (§1)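 Guinea pig brain membranes, incubated in duplicate for 2 h at 25 °C in Tris-HCl pH 8.0. Benzamide 10⁻¹⁰ to […] against 2 nM [³H]-(+)-pentazocine (σ₁) or 2 nM [³H]DTG plus 100 nM (+)-pentazocine (σ₂). Nonspecific binding defined with 1 µM haloperidol. GF/B filtration, bound activity by β-scintillation counting, giving IC50 then Ki. Full curves run only where 10⁻⁵ M inhibited >90%.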
# [2] = Displacement of [3H]DTG from sigma 2 receptor in guinea pig brain membrane; format: cell membranes, Cavia porcellus; summary of the method: as §1
# [3] = Lipophilicity, log P at pH 7.5; format: physicochemical; settings: buffer
# Lung [4] = assay: Biodistribution in lung of B16F0 tumor bearing C57BL/6J mouse at 0.37-0.74 MBq, iv after 6 hrs; format: ADME, organism-based; settings: in vivo
# Summary of the method: (§2)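 Female C57BL/6J mice (15-18 g) were given B16F0 cells subcutaneously in the left flank (0.1 mL of 3 × 10⁶ viable cells/mL in Ca²⁺/Mg²⁺-free PBS) at 6-7 weeks and used after ten days. [¹²³I]benzamide (0.37-0.74 MBq, 100 µL, saline) was injected via the tail vein. Groups of n = 5 were killed by CO₂ and cervical dislocation. Organs were weighed and γ-counted, and the carcass was counted too.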
# Kidney [5] = assay: Biodistribution in kidney of B16F0 tumor bearing C57BL/6J mouse at 0.37-0.74 MBq, iv after 6 hrs; format: ADME, organism-based; settings: in vivo; summary of the method: as §2
# Lung [6] = assay: Biodistribution in lung of B16F0 tumor bearing C57BL/6J mouse at 0.37-0.74 MBq, iv after 1 hr in presence of haloperidol; format: ADME, organism-based; settings: in vivo
# Summary of the method: (§3)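 Haloperidol blocking in B16F0-bearing C57BL/6J mice: 1 mg/kg haloperidol was given iv 5 min before the iv [¹²³I]benzamide (0.37-0.74 MBq). Groups of n = 5 were killed at 1 or 24 h. Tissues were weighed and γ-counted as in the biodistribution study and compared with untreated controls by one-way ANOVA, with p < 0.01 taken as significant.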
# Blood [7] = assay: Biodistribution in blood of B16F0 tumor bearing C57BL/6J mouse at 0.37-0.74 MBq, iv after 1 hr; format: ADME, organism-based; settings: in vivo; summary of the method: as §2
# Lung [8] = assay: Biodistribution in lung of B16F0 tumor bearing C57BL/6J mouse at 0.37-0.74 MBq, iv after 24 hrs; format: ADME, organism-based; settings: in vivo; summary of the method: as §2
# Liver [9] = assay: Biodistribution in liver of B16F0 tumor bearing C57BL/6J mouse at 0.37-0.74 MBq, iv after 24 hrs; format: ADME, organism-based; settings: in vivo; summary of the method: as §2
# Kidney [10] = assay: Biodistribution in kidney of B16F0 tumor bearing C57BL/6J mouse at 0.37-0.74 MBq, iv after 24 hrs; format: ADME, organism-based; settings: in vivo; summary of the method: as §2
# Lung [11] = assay: Biodistribution in lung of B16F0 tumor bearing C57BL/6J mouse at 0.37-0.74 MBq, iv after 24 hrs in presence of haloperidol; format: ADME, organism-based; settings: in vivo; summary of the method: as §3
# Blood [12] = assay: Biodistribution in blood of B16F0 tumor bearing C57BL/6J mouse at 0.37-0.74 MBq, iv after 1 hr in presence of haloperidol; format: ADME, organism-based; settings: in vivo
# Brain [13] = assay: Biodistribution in brain of B16F0 tumor bearing C57BL/6J mouse at 0.37-0.74 MBq, iv after 24 hrs in presence of haloperidol; format: ADME, organism-based; settings: in vivo
# Blood [14] = assay: Biodistribution in blood of B16F0 tumor bearing C57BL/6J mouse at 0.37-0.74 MBq, iv after 6 hrs; format: ADME, organism-based; settings: in vivo; summary of the method: as §2
# [15] = Biodistribution in melanoma of B16F0 tumor bearing C57BL/6J mouse at 0.37-0.74 MBq, iv after 6 hrs; format: ADME, organism-based, B16-F0; settings: in vivo
# Summary of the method: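 Female C57BL/6J mice (15-18 g) carrying s.c. B16F0 flank tumors (0.1 mL of 3 × 10⁶ viable cells per mL in Ca²⁺/Mg²⁺-free PBS, inoculated at 6-7 weeks, used 10 days later). [¹²³I]tracer 0.37-0.74 MBq in saline, 100 µL, tail-vein i.v. Groups of n = 5 killed at 1-72 h. Organs weighed and γ-counted, carcass activity also counted, values as %ID/g.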
# Heart [16] = assay: Biodistribution in heart of B16F0 tumor bearing C57BL/6J mouse at 0.37-0.74 MBq, iv after 1 hr; format: ADME, organism-based; settings: in vivo; summary of the method: as §2
# [17] = Biodistribution in eye of B16F0 tumor bearing C57BL/6J mouse at 0.37-0.74 MBq, iv after 24 hrs in presence of haloperidol; format: ADME, organism-based; settings: in vivo; summary of the method: as §3
# Liver [18] = assay: Biodistribution in liver of B16F0 tumor bearing C57BL/6J mouse at 0.37-0.74 MBq, iv after 1 hr in presence of haloperidol; format: ADME, organism-based; settings: in vivo; summary of the method: as §3
# Liver [19] = assay: Biodistribution in liver of B16F0 tumor bearing C57BL/6J mouse at 0.37-0.74 MBq, iv after 1 hr; format: ADME, organism-based; settings: in vivo; summary of the method: as §2
# [20] = Biodistribution in melanoma of B16F0 tumor bearing C57BL/6J mouse at 0.37-0.74 MBq, iv after 24 hrs; format: ADME, organism-based, B16-F0; settings: in vivo; summary of the method: as §2
# Kidney [21] = assay: Biodistribution in kidney of B16F0 tumor bearing C57BL/6J mouse at 0.37-0.74 MBq, iv after 24 hrs in presence of haloperidol; format: ADME, organism-based; settings: in vivo; summary of the method: as §3
# Liver [22] = assay: Biodistribution in liver of B16F0 tumor bearing C57BL/6J mouse at 0.37-0.74 MBq, iv after 24 hrs in presence of haloperidol; format: ADME, organism-based; settings: in vivo; summary of the method: as §3
# Brain [23] = assay: Biodistribution in brain of B16F0 tumor bearing C57BL/6J mouse at 0.37-0.74 MBq, iv after 1 hr in presence of haloperidol; format: ADME, organism-based; settings: in vivo
# [24] = Biodistribution in tumor of B16F0 tumor bearing C57BL/6J mouse at 0.37-0.74 MBq, iv after 24 hrs in presence of haloperidol; format: ADME, organism-based, B16-F0; settings: in vivo
# Summary of the method: (§4)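 B16F0 tumor-bearing C57BL/6J mice, groups of n = 5, given haloperidol 1 mg/kg i.v. 5 min before the i.v. [¹²³I]tracer (0.37-0.74 MBq). Killed at 1 or 24 h. Tissues γ-counted as for biodistribution and compared with untreated controls by one-way ANOVA, significance p < 0.01.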
# Heart [25] = assay: Biodistribution in heart of B16F0 tumor bearing C57BL/6J mouse at 0.37-0.74 MBq, iv after 6 hrs; format: ADME, organism-based; settings: in vivo; summary of the method: as §2
# [26] = Biodistribution in eye of B16F0 tumor bearing C57BL/6J mouse at 0.37-0.74 MBq, iv after 1 hr in presence of haloperidol; format: ADME, organism-based; settings: in vivo; summary of the method: as §3
# Kidney [27] = assay: Biodistribution in kidney of B16F0 tumor bearing C57BL/6J mouse at 0.37-0.74 MBq, iv after 1 hr; format: ADME, organism-based; settings: in vivo; summary of the method: as §2
# Kidney [28] = assay: Biodistribution in kidney of B16F0 tumor bearing C57BL/6J mouse at 0.37-0.74 MBq, iv after 1 hr in presence of haloperidol; format: ADME, organism-based; settings: in vivo; summary of the method: as §3
# Liver [29] = assay: Biodistribution in liver of B16F0 tumor bearing C57BL/6J mouse at 0.37-0.74 MBq, iv after 6 hrs; format: ADME, organism-based; settings: in vivo; summary of the method: as §2
# Brain [30] = assay: Biodistribution in brain of B16F0 tumor bearing C57BL/6J mouse at 0.37-0.74 MBq, iv after 24 hrs; format: ADME, organism-based; settings: in vivo; summary of the method: as §2
# Heart [31] = assay: Biodistribution in heart of B16F0 tumor bearing C57BL/6J mouse at 0.37-0.74 MBq, iv after 24 hrs; format: ADME, organism-based; settings: in vivo; summary of the method: as §2
# Blood [32] = assay: Biodistribution in blood of B16F0 tumor bearing C57BL/6J mouse at 0.37-0.74 MBq, iv after 24 hrs in presence of haloperidol; format: ADME, organism-based; settings: in vivo
# Brain [33] = assay: Biodistribution in brain of B16F0 tumor bearing C57BL/6J mouse at 0.37-0.74 MBq, iv after 1 hr; format: ADME, organism-based; settings: in vivo; summary of the method: as §2
# Brain [34] = assay: Biodistribution in brain of B16F0 tumor bearing C57BL/6J mouse at 0.37-0.74 MBq, iv after 6 hrs; format: ADME, organism-based; settings: in vivo; summary of the method: as §2
# [35] = Biodistribution in tumor of B16F0 tumor bearing C57BL/6J mouse at 0.37-0.74 MBq, iv after 1 hr in presence of haloperidol; format: ADME, organism-based, B16-F0; settings: in vivo; summary of the method: as §4
# Lung [36] = assay: Biodistribution in lung of B16F0 tumor bearing C57BL/6J mouse at 0.37-0.74 MBq, iv after 1 hr; format: ADME, organism-based; settings: in vivo; summary of the method: as §2
# [37] = Biodistribution in melanoma of B16F0 tumor bearing C57BL/6J mouse at 0.37-0.74 MBq, iv after 1 hr; format: ADME, organism-based, B16-F0; settings: in vivo; summary of the method: as §2
# Blood [38] = assay: Biodistribution in blood of B16F0 tumor bearing C57BL/6J mouse at 0.37-0.74 MBq, iv after 24 hrs; format: ADME, organism-based; settings: in vivo; summary of the method: as §2
# Sequence of Sigma non-opioid intracellular receptor 1 (Q60492 whole entry): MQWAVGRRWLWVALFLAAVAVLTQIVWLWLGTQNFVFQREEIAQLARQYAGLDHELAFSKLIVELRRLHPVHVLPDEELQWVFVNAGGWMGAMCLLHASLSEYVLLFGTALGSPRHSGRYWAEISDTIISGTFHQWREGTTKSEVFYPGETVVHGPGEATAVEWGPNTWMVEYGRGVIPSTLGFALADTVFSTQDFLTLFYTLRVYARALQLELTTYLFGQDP
smiles,measurement,setting,value
CCCN(CCC)CCCCNC(=O)c1ccc(I)cc1,Ki,[1],1300 nM
same,Ki,[2],1000 nM
same,logD,[3],2.46
O=C(NC1CCN(CCF)CC1)c1ccc(I)cc1,Drug uptake,Lung [4],6.4 % ID/g
same,Drug uptake,Kidney [5],3.4 % ID/g
same,Drug uptake,Lung [6],9.7 % ID/g
same,Drug uptake,Blood [7],1 % ID/g
same,Drug uptake,Lung [8],0.33 % ID/g
same,Drug uptake,Liver [9],0.29 % ID/g
same,Drug uptake,Kidney [10],0.22 % ID/g
same,Drug uptake,Lung [11],0.14 % ID/g
same,Drug uptake,Blood [12],1.46 % ID/g
same,Drug uptake,Brain [13],0.06 % ID/g
same,Drug uptake,Blood [14],0.34 % ID/g
same,Drug uptake,[15],12.5 % ID/g
same,Drug uptake,Heart [16],3 % ID/g
same,Drug uptake,[17],24.6 % ID/g
same,Drug uptake,Liver [18],10.1 % ID/g
same,Drug uptake,Liver [19],19.2 % ID/g
same,Drug uptake,[20],5.5 % ID/g
same,Drug uptake,Kidney [21],0.1 % ID/g
same,Drug uptake,Liver [22],0.12 % ID/g
same,Drug uptake,Brain [23],1.61 % ID/g
same,Drug uptake,[24],3.3 % ID/g
same,Drug uptake,Heart [25],0.93 % ID/g
same,Drug uptake,[26],34.8 % ID/g
same,Drug uptake,Kidney [27],8.7 % ID/g
same,Drug uptake,Kidney [28],7.3 % ID/g
same,Drug uptake,Liver [29],3.8 % ID/g
same,Drug uptake,Brain [30],0.09 % ID/g
same,Drug uptake,Heart [31],0.09 % ID/g
same,Drug uptake,Blood [32],0.03 % ID/g
same,Drug uptake,Brain [33],3.1 % ID/g
same,Drug uptake,Brain [34],0.48 % ID/g
same,Drug uptake,[35],10.5 % ID/g
same,Drug uptake,Lung [36],10.8 % ID/g
same,Drug uptake,[37],10.9 % ID/g
same,Drug uptake,Blood [38],0.04 % ID/g
